Experimental data reported in publication PMC3993921 (Inorganic Chemistry, 2014).
“Also recorded” adds a separate entry of the source. One block for each compound: values may come before it.

How the values were obtained:
[1] = system: unstimulated normal cells (resting lymphocytes, PBMC); test: Growth inhibition of normal cells: resting lymphocytes; assay type: cell-based; settings: read-out: lymph (resting) IC50; resting human lymphocytes (PBMC), MTT, 3 d
In short: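 Human lymphocytes (PBMCs) from preservative-free heparinised peripheral blood, left unstimulated (no PHA-P), run like the HeLa MTT assay: 1 × 10^4 cells/well, test compound 0–100 μM, but exposure 3 d. Freshly prepared MTT (5 mg/mL) added for 4 h; absorbance at 570 nm (reference 630 nm). Triplicate; IC50 as 50% growth inhibition.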

[2] = system: human cervical epitheloid carcinoma (HeLa) cells; test: Growth inhibition of HeLa cells; assay type: cell-based; settings: read-out: HeLa IC50, MTT after 7 d, triplicate
In short: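 Seeded at 1 × 10^4 cells/well, 1 h, then test compound 0–100 μM for 7 d. Freshly prepared MTT (5 mg/mL) added for 4 h, absorbance read at 570 nm (reference 630 nm). Triplicate, averaged; IC50 = 50% growth inhibition.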

[3] = in vivo hollow fiber studies
RXF393 = test: DTP 60-cell-line panel: RXF393; assay type: cell-based; settings: renal RXF393, Table 3
RPMI-8226 = test: DTP 60-cell-line panel: RPMI-8226; assay type: cell-based; settings: leukemia RPMI-8226, Tables 3, 4
KM12 = test: DTP 60-cell-line panel: KM12; assay type: cell-based; settings: colon KM12; Table 3
[4] = system: panel of 60 cancer cell lines; test: DTP; assay type: cell-based; settings: for TGI range / TGI Δ: 60 cell lines (log scale)
OVCAR-3 = test: DTP 60-cell-line panel: OVCAR-3; assay type: cell-based; settings: ovarian OVCAR-3, Table 3
leukemia SR cell line = test: DTP 60-cell-line panel: SR; assay type: cell-based
A549/ATCC = test: DTP 60-cell-line panel: A549/ATCC; assay type: cell-based; settings: nonsmall cell lung A549/ATCC, Tables 3, 4
UACC-62 = test: DTP 60-cell-line panel: UACC-62; assay type: cell-based; settings: melanoma UACC-62
COLO 205 = test: DTP 60-cell-line panel: COLO 205; assay type: cell-based; settings: colon COLO205
IGROV ovarian cell line = settings: cited from earlier work
stability in solution = assay type: physicochemical; settings: in solution (dichloromethane for 4)

SMILES: S=C([S][Au][PH](c1ccccc1)(c1ccccc1)c1ccccc1)n1cccn1 [Compound 1, Pyrazolyl-1-dithiocarbamato-triphenylphosphinogold(I)]
IC50 [1]: 9.05 ± 3.5 µM
IC50 [2]: 2.56 ± 0.12 µM

SMILES: S=C([S][Au-][P+](CCCCCC[P+]([Au-][S]C(=S)n1cccn1)(c1ccccc1)c1ccccc1)(c1ccccc1)c1ccccc1)n1cccn1 [Compound 10, Dinuclear Bis(pyrazol-1-yldithiocarbamato)-bis-(diphenylphosphino)hexane Gold(I)]
activity in vivo [3]: not so great
CC50 (RXF393; read-out: LC50): > 100 µM
GI50 (RXF393): 0.45 µM
GI50 (RPMI-8226): 0.19 µM
TGI (RPMI-8226): 0.53 µM
CC50 (RPMI-8226; read-out: LC50): > 100 µM
GI50 (KM12): 0.43 µM
TGI (KM12): 1.73 µM
TGI range [4]: 2.28
TGI Δ [4]: 1.92
IC50 [1]: 18.9 ± 5.66 µM
IC50 [2]: 0.51 ± 0.08 µM
GI50 (OVCAR-3): 0.7 µM
TGI (OVCAR-3): 14.20 µM
CC50 (OVCAR-3; read-out: LC50): > 100 µM
GI50 (leukemia SR cell line; Tables 3, 4): 0.19 µM
TGI (leukemia SR cell line; Tables 3, 4): 2.41 µM
CC50 (leukemia SR cell line; read-out: LC50, Tables 3, 4): > 100 µM
GI50 (A549/ATCC): 0.38 µM
TGI (A549/ATCC): >100 µM
CC50 (A549/ATCC; read-out: LC50): > 100 µM
TGI (UACC-62; Table 3): >100 µM
GI50 (UACC-62; Tables 3, 4): 0.38 µM
CC50 (UACC-62; read-out: LC50, Tables 3, 4): > 100 µM
TGI (COLO 205; Table 3): >100 µM
GI50 (COLO 205; Tables 3, 4): 0.31 µM
CC50 (COLO 205; read-out: LC50, Tables 3, 4): > 100 µM

SMILES: S=C([S][Au][PH](c1ccccc1)(c1ccccc1)c1ccccc1)n1ncc2ccccc21 [Compound 3, Indazolyl-1-dithiocarbamato-triphenylphosphinogold(I)]
IC50 [1]: 14 ± 10.5 µM
IC50 [2]: 2.56 ± 0.17 µM

SMILES: CCN(CC)C(=S)[S][Au][PH](CC)(CC)CC [[(Et3P)Au(S2CNEt2)]]
ID50 (IGROV ovarian cell line): 0.012 mg/L

IC50 [2]: 4.04 ± 0.49 µM
SMILES: S=C([S][Au-][P+](CCCCCC[P+]([Au-][S]C(=S)n1ncc2ccccc21)(c1ccccc1)c1ccccc1)(c1ccccc1)c1ccccc1)n1ncc2ccccc21 [Compound 12, Dinuclear Bis(indazol-1-yldithiocarbamato)-bis-(diphenylphosphino)hexane Gold(I)]
IC50 [1]: 37.7 ± 12.6 µM

IC50 [2]: 3.38 ± 0.3 µM
SMILES: S=C([S][Au-][P+](CCC[P+]([Au-][S]C(=S)n1ncc2ccccc21)(c1ccccc1)c1ccccc1)(c1ccccc1)c1ccccc1)n1ncc2ccccc21 [Compound 9, Bis(indazol-1-yldithiocarbamato)-bis-(diphenylphosphino)propane Dinuclear Gold(I)]
IC50 [1]: 18.5 ± 3.88 µM

IC50 [2]: 3.07 ± 0.48 µM
SMILES: S=C([S][Au][PH](CCC[PH]([Au][S]C(=S)n1cccn1)(c1ccccc1)c1ccccc1)(c1ccccc1)c1ccccc1)n1cccn1 [Compound 7, Bis(pyrazol-1-yldithiocarbamato)-bis-(diphenylphosphino)propane Dinuclear Gold(I)]
IC50 [1]: 7.05 ± 2.02 µM

stability in solution (stability in solution): readily transforming to the Au18 cluster
SMILES: S=C([S][Au][PH](CC[PH]([Au][S]C(=S)n1cccn1)(c1ccccc1)c1ccccc1)(c1ccccc1)c1ccccc1)n1cccn1 [Compound 4, Bis-(pyrazolyl-1-dithiocarbamato)-bis-(diphenylphosphino)ethane Dinuclear Gold(I)]

IC50 [2]: 6.96 ± 0.51 µM
SMILES: Cc1cc(C)n(C(=S)[S][Au-][P+](CCC[P+]([Au-][S]C(=S)n2nc(C)cc2C)(c2ccccc2)c2ccccc2)(c2ccccc2)c2ccccc2)n1 [Compound 8, Bis(3,5-dimethylpyrazol-1-yldithiocarbamato)-bis-(diphenylphosphino)propane Dinuclear Gold(I)]
IC50 [1]: 6.13 ± 2.92 µM

IC50 [2]: 0.14 ± 0.01 µM
SMILES: Cc1cc(C)n(C(=S)[S][Au][PH](CCCCCC[PH]([Au][S]C(=S)n2nc(C)cc2C)(c2ccccc2)c2ccccc2)(c2ccccc2)c2ccccc2)n1 [Compound 11, Dinuclear Bis(3,5-dimethylpyrazol-1-yldithiocarbamato)-bis-(diphenylphosphino)hexane Gold(I)]
activity in vivo [3]: could not be delivered to the targets; also recorded: not so great
TGI range [4]: 2.38
TGI Δ [4]: 1.87
GI50 MG-MID ([4]; median over 60 cell lines (log scale)): –6.25
IC50 [1]: 18.2 ± 15.9 µM

SMILES: Cc1cc(C)n(C(=S)[S][Au-][P+](c2ccccc2)(c2ccccc2)c2ccccc2)n1 [Compound 2, 3,5-dimethylpyrazolyl-1-dithiocarbamato-triphenylphosphinogold(I)]
IC50 [1]: 9.53 ± 3.18 µM
IC50 [2]: 2.63 ± 0.1 µM

SMILES: N.N.[Cl][Pt][Cl] [cis-platin, reference compound]
IC50 [2]: 0.45 ± 0.09 µM
